The values that follow come from PMC7657097 (Medical Mycology, 2020).

Data set [1] relates to A. fumigatus. Kind of data set: Metabolic assay. Type of data set: cell-based, Aspergillus fumigatus. The note with it: for inhibition of metabolic activity: A. fumigatus strains Af293, CEA10 and DTO342-B2, 1 μM peptide, initial experiments, results not shown. The gist of the method: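 A. fumigatus grown 4 days on PDA at 37°C; conidia scraped into saline with 0.002% Tween 20 and counted by haemocytometer. Each well held 5 × 10³ conidia, glucose (final 2%), resazurin and water-diluted peptide. Controls lacked peptide or cells; edge wells held water. Absorbance at 570 nm, corrected for the no-cell control, read repeatedly. Initial strain set tested in duplicate.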

Data set [2] has as its system A. fumigatus. The note with it: EUCAST, ref [27], cited from earlier work.
Data set [3] relates to primary human nasal epithelial cells. The data set is described as follows: Cytotoxicity test. Type of data set: cell-based. The note with it: 5 μM peptide, 3 hours at 37°C, WST-1. In short, it runs like this: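 Primary human nasal epithelial cells were grown to confluency in bronchial epithelial cell medium. Cells were exposed to peptide, then washed three times with PBS. Viability was measured colorimetrically with WST-1 (10% v/v in cell medium). Controls were no peptide (100% viability) and 70% ethanol (total loss of viability). Runs were in triplicate, and treated wells were compared with no-peptide wells by two-tailed paired Student t test.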

In brackets after ≈: the same amount, converted by molar mass. Like-named read-outs stand apart in the source and are kept apart here.

For the compound “LLGDFFRKSKEKIGKEFKRIVQRIKDFLRNLVPRTES-NH2 [LL-37]”, in data set [1] (azole-resistant A. fumigatus strains DTO 327-A8 and 326-I1, tested at 1 and 5 μM, 0.125×MM, 105 μM resazurin, 37°C, 27 h, two experiments), the “concentration at which metabolic activity is inhibited” value is given as “did not inhibit metabolic activity”.
With APKAMRRWVQRWIRRWRPKVLQKNNYL-NH2 [CR183], in data set [1], the “inhibition of metabolic activity” value is given as “inhibited the metabolic activity strongly”.
“RRWVQRWIRRWRKVAAARRWVQRWIRRWRPKV-NH2 [CR173]”: in data set [1], the “inhibition of metabolic activity” value was “inhibited the metabolic activity strongly”.
As a reminder, the MIC is the smallest concentration in the dilution series that meets the test's criterion for growth inhibition. For `C[C@@H](c1ncncc1F)[C@](O)(Cn1cncn1)c1ccc(F)cc1F` [VRC, voriconazole], the MIC in data set [2] (A. fumigatus DTO 326-I1) is 2 mg/L (≈ 5.73 µM); in data set [2] (A. fumigatus DTO 327-A8), “Human ICU patient; Resistant to ITC (>16), POS (0.25), VRC (>16) mg/l”.
With `CCO` [EtOH, ethanol], the “cell viability, Average (%)” value in data set [3] (no peptide = 100% viability, in triplo) is reported as 17.5%. Moreover, the “cytotoxic effect vs no peptide” value in data set [3] (two-tailed paired Student t test) is reported as “increased cytotoxic activity”.
Consider `CCC(C)n1ncn(-c2ccc(N3CCN(c4ccc(OCC5COC(Cn6cncn6)(c6ccc(Cl)cc6Cl)O5)cc4)CC3)cc2)c1=O` (stereo not drawn) [ITC, itraconazole], for which the MIC entry was “Human patient from hematology; Resistant to ITC (>16), POS (1), Intermediate for VRC (2) mg/l” in data set [2] (A. fumigatus DTO 326-I1) and “Human ICU patient; Resistant to ITC (>16), POS (0.25), VRC (>16) mg/l” in data set [2] (A. fumigatus DTO 327-A8).
